Results from ChEMBL document CHEMBL5131377, “Structure-Activity Relationship Studies of Trisubstituted Isoxazoles as Selective Allosteric Ligands for the Retinoic-Acid-Receptor-Related Orphan Receptor γt” (J Med Chem, 2021).

Legend:
[1] = Microsomal stability in human liver microsomes assessed as intrinsic clearance at 1 uM measured up to 50 mins in presence of NADPH by LC-MS/MS analysis; assay type: ADME, Microsome
How it was run: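 Oxidative stability in NADPH-supplemented human liver microsomes; compound at 1 μM, depletion followed by LC–MS/MS for up to 50 min at 37 °C. Intrinsic clearance calculated from half-life, assay volume and microsomal protein amount (μL/min/mg).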

[2] = Kinetic aqueous solubility of compound in HEPES buffer at pH 7.4 at 500 uM measured after 90 mins by spectrophotometry analysis; assay type: physicochemical
How it was run: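 Compound-saturated HEPES buffer (pH 7.4, from DMSO stocks, 500 μM) shaken 90 min at room temperature, filtered, then diluted with an equal volume of acetonitrile.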

[3] = Stability in human plasma assessed as parent compound remaining at 5 uM measured after 1 hr by LC-MS/MS analysis relative to control; assay type: ADME, cell-free; conditions: read-out: Stability
How it was run: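 Compound at 5 μM incubated 1 h at 37 °C in 50% human plasma in PBS; % remaining determined by LC–MS.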

[4] = Permeability of the compound at 500 uM after 20 hrs by PAMPA; assay type: ADME
How it was run: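 Artificial membrane permeation with 500 μM compound in the donor compartment; after 20 h, receiver wells read by spectrophotometry and % flux derived by normalizing to flux across a blank filter.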

| SMILES | CLH [1] [µL/min/mg] | Kinetic_solubility [2] [µM] | remaining at 1 h, 5 µM [3] [%] | permeability [4] [%] |
| --- | --- | --- | --- | --- |
| O=C(O)c1ccc(NCc2c(-c3c(Cl)cccc3C(F)(F)F)noc2-c2cc[nH]c2)cc1 | 31.2 | 460 | 79.1 | 36.1 |
| O=C(O)c1ccc(/C=C/c2c(-c3c(Cl)cccc3C(F)(F)F)noc2-c2cc[nH]c2)cc1 | 69 | 392 | 59.5 | 40.3 |
| O=C(O)c1ccc(-c2nn(C(=O)c3c(Cl)cccc3C(F)(F)F)c3ccccc23)cc1 | 0.4 | 423 | 95.5 | 29.7 |
| O=C(O)c1ccc(OCc2c(-c3c(Cl)cccc3C(F)(F)F)noc2-c2ccc[nH]2)cc1 | 68 | 421 | 89.5 | 50.5 |
| O=C(O)c1ccc(OCc2c(-c3c(Cl)cccc3C(F)(F)F)noc2-c2cn[nH]c2)cc1 | 8.8 | 476 | 100 | 23 |
| O=C(O)c1ccc(OCc2c(-c3c(Cl)cccc3C(F)(F)F)noc2-c2cc[nH]c2)cc1 | 57.8 | 436 | 74.2 | 40.9 |
| O=C(O)c1ccc(OCc2c(-c3c(Cl)cccc3C(F)(F)F)noc2-c2cc[nH]c2)cc1F | 77 | 445 | 97.1 | 37.3 |
